According to ChEMBL document CHEMBL3632466, “Cembranoids from the Gum Resin of Boswellia carterii as Potential Antiulcerative Colitis Agents” (J Nat Prod, 2015):
Activity calls are given as the source filed them. The calls are words filed in the database; no cut-off is given here.

What was measured:
[1] = molecular target: T1, X-box-binding protein 1 (Rattus norvegicus) (UniProt Q9R1S4); test: Transactivation of XBP1 in rat IEC-6 cells at 10 uM after 48 hrs by dual luciferase reporter gene assay relative to con2; format: cell-based
T1 sequence (whole entry): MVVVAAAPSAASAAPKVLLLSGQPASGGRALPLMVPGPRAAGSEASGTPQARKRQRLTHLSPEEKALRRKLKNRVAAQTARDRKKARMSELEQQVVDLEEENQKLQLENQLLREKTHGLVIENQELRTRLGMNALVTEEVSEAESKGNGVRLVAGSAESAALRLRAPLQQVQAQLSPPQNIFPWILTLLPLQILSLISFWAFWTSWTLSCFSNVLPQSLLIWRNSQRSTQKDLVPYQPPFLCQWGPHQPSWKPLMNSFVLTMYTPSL
Summary of the method: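 XBP 1 transcriptional activation measured by dual luciferase reporter detection. Con 2 is the pGL3-basic vector control, and activation is expressed as a fold ratio against it. Con 1 serves as background contrast, and 8-oxodihydrocoptisine is the positive control. Compounds are tested at 10 μM.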

[2] = Cytotoxicity against rat IEC-6 cells assessed as cell survival at 10 uM after 72 hrs by MTT assay relative to control; format: cell-based; conditions: read-out: Survival

C/C1=C\CC[C@]2(C)O[C@H]2C[C@]2(C(C)C)CC[C@@](C)(O2)[C@H](O)CC1=O (relative stereo)
Activity [1]: Active
viability at 72 h, 10 µM [2]: 87%

C/C1=C\CC[C@@]2(C)O[C@@H]2C[C@]2(C(C)C)CC[C@@](C)(O2)[C@H](O)CC1
Activity [1]: Active
viability at 72 h, 10 µM [2]: 87%

C/C1=C\[C@@H](O)C[C@@]2(C)O[C@@H]2C[C@]2(C(C)C)CC[C@@](C)(O2)[C@H](O)CC1=O
fold change (FC) [1]: 2.5
viability at 72 h, 10 µM [2]: 87%

C/C1=C\CC[C@@]2(C)O[C@@H]2C[C@]2(C(C)C)CC[C@@](C)(O2)[C@H](O)CC1=O (relative stereo)
fold change (FC) [1]: 1.5
viability at 72 h, 10 µM [2]: 87%

C/C1=C\[C@@H](O)C[C@@]2(C)O[C@@H]2C[C@]2(C(C)C)CC[C@@](C)(O2)[C@H](O)CC1
Activity [1]: Active
viability at 72 h, 10 µM [2]: 87%

O=c1c2c3c(ccc2cc2n1CCc1cc4c(cc1-2)OCO4)OCO3
fold change (FC) [1]: 2.2

CC(C)[C@@]12CC[C@@](C)(O1)[C@@H]1CC[C@@](C)(O1)[C@@H](O)C[C@@H]1O[C@@]1(C)[C@H](O)C2
Activity [1]: Active
viability at 72 h, 10 µM [2]: 87%

CC(C)[C@@]12CC[C@@](C)(O1)[C@H](O)CC/C(C=O)=C/CC[C@@]1(C)O[C@@H]1C2
fold change (FC) [1]: 1.6
viability at 72 h, 10 µM [2]: 87%

C/C1=C/C[C@@H](O)[C@@]2(C)CC[C@@](C(C)C)(C[C@@H](O)[C@]3(C)CC[C@H]1O3)O2
fold change (FC) [1]: 1.5
viability at 72 h, 10 µM [2]: 87%

C/C1=C\C[C@]2(C(C)C)CC[C@@](C)(O2)[C@@H]2CC[C@@](C)(O2)[C@@H](O)CC1=O (relative stereo)
Activity [1]: Active
viability at 72 h, 10 µM [2]: 87%
